Screens as filed in PubChem.
A selection: hits, their analogues and other compounds. The true share with any hit is near 1%.
Yeast eIF2B – eIF2B (yeast) activity modulation; S. cerevisiae eIF2B-epsilon R284H, GCN4-lacZ luminescence; inhibition, % at 25 µM (by protocol); 0.91% of 27,000 active; AID 688;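 active means mutant luminescence inhibited past about 50% while wild type luminescence and mutant growth stay under set limits, limit read from the data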
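Assay system: yeast eIF2B-epsilon R284H mutant carrying GCN4–beta-galactosidase fusion / Buffer or medium: YPD / Incubation: 16 h growth with compound at 30 °C, 90 min Beta-Glo step / Detection: Beta-Glo luminescence after Z-buffer lysis, growth by 595 nm absorbance / Read-out: % inhibition of reporter signal and growth versus controls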
Yeast growth tox – Inhibits yeast growth, turbidity readout; S. cerevisiae wild-type growth, A595 turbidity, 16 h; growth inhibition, % at 25 µM (by protocol); 0.3% of 30,000 active; AID 685;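 active means mutant and wild-type yeast strains alike exhibit over 30% growth inhibition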;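 further: 0% = untreated cell controls and 100% = YPD media blanks without cells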
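System: S. cerevisiae wild-type or eIF2Bepsilon-R284H mutant strain; times: 16 h growth with compound, 30 °C; signal: absorbance at 595 nm (turbidity); measure: growth inhibition (%) versus cell controls and blanks; compound: 25 µM single dose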
An asterisk follows results filed as active; x = not tested or not shown.

SMILES	Yeast eIF2B	Yeast growth tox
Cn1c(=O)c2c(nc(Oc3ccc4c(c3)OCO4)n2Cc2ccc(Br)cc2)n(C)c1=O	56.9*	-41.5
Cc1csc2nc(=O)c3ccccc3n12	12.7	-1.4
CC(C)OC(=O)CC(=O)CSc1nc2c(cc1C#N)CCCCC2	18.3	3.1
Cc1cc(N)n(-c2ncnc3scc(-c4ccccc4)c23)n1	4.2	16.4
Cc1nn(-c2ccc(F)cc2)c(Cl)c1/C=C(\CCC(=O)O)c1nc2ccccc2s1	x	7.9
Clc1ccc(Cl)c(-c2ccc(/C=N/c3ncn[nH]3)o2)c1	-25.9	3.2
Cn1c(/C(C#N)=C(\O)CN2CCN(Cc3ccccc3)CC2)nc2ccccc21	64.5*	-14.7
O=C(CCS(=O)NCc1ccccc1)NCc1ccccc1 (stereo unspecified)	10.5	0.9
COc1ccccc1NC(=O)c1oc2ccccc2c1NC(=O)c1cc(OC)c(OC)c(OC)c1	63.2*	-44.0
COc1ccc(NC(=O)C2CC(=O)n3cnnc3S2)cc1 (stereo unspecified)	13.8	-10.9
COc1ccc(NC(=O)C(=O)NCCN2CCN(C(=O)c3cccs3)CC2)cc1	51.6*	-22.6
CC1=C(C)/C(=N\OS(=O)(=O)c2ccccc2)C=CC1=O	89.3	99.6*
Cc1ccc(SC/C(O)=C(\C#N)c2nc3ccccc3n2C)cc1	12.4	-17.5
COc1ccc(NC(=O)c2cccnc2C(=O)O)c(OC)c1	13.2	7.3
CC(=O)c1cc2c(cc1NC(=O)Nc1cccc(Cl)c1)OCCO2	15.9	-9.5
CC1CCCCC1NC(=O)c1ccc2c(c1)[nH]c(=O)n2C1CCCC1 (stereo unspecified)	18.2	5.4
CCN(C(=O)COC(=O)c1[nH]c(C)c(C(C)=O)c1C)C1CCS(=O)(=O)C1 (stereo unspecified)	-3.2	-4.0
Cc1ccc(C)c(N=C2CCCN2Cc2ccccc2)c1C#N	56.8*	x
O=C(O)CN1CCCC1=Nc1ccccc1	x	8.3
CCCCn1c(SCC(=O)c2ccccc2)nc2c1c(=O)[nH]c(=O)n2C	-32.8	5.5
COc1ccc(CCNC(=O)c2c[nH]c3ccccc3c2=O)cc1OC	4.5	7.1
COCC(=O)Nc1c(C(=O)Nc2ccccc2OC)oc2ccccc12	10.1	-16.7
O=C(Cn1cc([N+](=O)[O-])cn1)N1N=C(C(F)F)CC1(O)C(F)F (stereo unspecified)	-47.1	7.5
Cc1ccc(C(=O)Nc2nnc(C3CCCCC3)s2)o1	x	10.0
c1ccc(-c2cc(-c3nn4c(-c5ccco5)nnc4s3)c3ccccc3n2)cc1	71.7*	-14.8
SMILES	Yeast eIF2B	Yeast growth tox
Cc1cccnc1NC1OC(=O)c2ccccc21 (stereo unspecified)	23.4	28.1
O=C(O)c1c[nH]c2ccc(S(=O)(=O)N3CCN(c4ccc(F)cc4)CC3)cc2c1=O	10.5	17.7
COC(=O)c1cn(CCOc2ccccc2)c2ccccc12	61.3*	10.6
C=CCn1c(SCC(=O)NCc2ccco2)nc2sc3c(c2c1=O)CCCCC3	x	-23.2
O=C(Cn1nnc(-c2cccs2)n1)N1c2ccccc2Sc2ccc(C(F)(F)F)cc21	-1.8	7.0
COc1ccc(OCC(=O)NCc2cccnc2)cc1	11.8	x
CCC(=C(c1ccc(OC)cc1)c1ccc(OC)cc1)c1cn(CC(O)CN2CCN(C)CC2)c2ccccc12 (stereo unspecified)	97.3	101.6*
CCCCn1nnnc1SCC(=O)N1CCCC1	27.7	-6.2
O=C(CSc1nnc(-c2ccc(OC(F)F)cc2)o1)NCc1cccs1	x	14.0
NC(=S)N/N=C/c1ccc(-c2ccc(Cl)c(Cl)c2)o1	43.5	30.0*
O=C(CCC1=NS(=O)(=O)c2ccccc2N1)NC1CCCCCCC1	22.2	-6.4
CCC1=NN=C(c2ccc(F)cc2)C(c2c[nH]c3ccccc23)N1O (stereo unspecified)	6.8	9.3
COc1ccc(Oc2nc3c(c(=O)n(C)c(=O)n3C)n2Cc2cccc(OC)c2)cc1	3.5	-16.2
COc1ccc(OCC(O)CN2CCCCCC2)cc1 (stereo unspecified)	12.8	-34.3
O=C1C2CC=CCC2C(=O)N1c1n[nH]c(CCc2ccccc2)n1 (stereo unspecified)	x	4.5
OC1(c2cccc(C(F)(F)F)c2)CCN(c2ncnc3c2[nH]c2ccc(F)cc23)CC1	0.4	13.6
O=C(Oc1cccc2c(OC(=O)N3CCCC3)cccc12)N1CCCC1	x	-6.5
CCOC(=O)c1c(C)[nH]c(C)c1C(=O)CSc1nc(N)cc(=O)[nH]1	x	28.7
COc1ccc(-c2cc3nc(C)cc(N)n3n2)cc1	82.4*	-13.8
CC(Sc1nc(N(C)C)nc(N2CCOCC2)n1)C(=O)Nc1ccccc1 (stereo unspecified)	30.8	13.5
C=CCc1c(C)nc(SC(C)C)[nH]c1=O	52.5*	-12.8
Cc1ccccc1OCc1nc2c3cnn(C)c3ncn2n1	54.7*	-14.5
COC(=O)c1cn(CCOc2ccccc2OC)c2ccccc12	7.1	x
Cn1c(=O)c2c(nc(SCC(=O)NC34CC5CC(CC(C5)C3)C4)n2C)n(C)c1=O	x	6.2
Cc1ccc(NC(C)c2cc(Cl)ccc2O)cc1 (stereo unspecified)	6.6	6.5
SMILES	Yeast eIF2B	Yeast growth tox
C=CCSc1nc(C)c(CC=C)c(=O)[nH]1	-22.8	x
CCCn1c(SCC(=O)c2ccc(CC)cc2)n[nH]c1=O	x	2.1
FC(F)(F)c1nc(N2CCN(c3ccccc3)CC2)nc2c1CCCCC2	21.6	12.5
O=C(OCc1cc(Cl)ccc1OC(F)F)c1cc(S(=O)(=O)O)ccc1O	-13.1	-7.5
Clc1ccc2nc(N3CCCCC3)[nH]c2c1	36.9	13.8
COc1cc(OC)cc(C(=O)N2CCCc3ccccc32)c1	18.8	2.5
O=c1c(Cl)c(N2CCCCC2)cnn1-c1nc2ccccc2[nH]1	73.2*	-4.3
CCCOc1ccc(C(=O)N2CCCc3ccccc32)cc1	73.3*	-14.4
COn1c(SC2CCCCC2)nc2ccccc2c1=O	10.0	-7.4
Cc1cc(-c2nn3c(-c4ccccc4)nnc3s2)c2ccccc2n1	13.0	-5.5
COc1ccc2c(c1)CCc1c(C(=O)NCc3cccnc3)noc1-2	60.0*	-10.2
O=C(O)Cn1c2c(c3ccccc31)CCCC2	0.1	13.0
Cc1cc(NC(=O)c2cc(-c3cccs3)on2)no1	0.3	30.7*
Cc1cccc(C)c1OCc1nnc2c3cnn(C)c3ncn12	-12.5	13.4
O=C(CCS(=O)CCC(=O)NCc1ccccc1)NCc1ccccc1	54.8*	-11.1
CCC(C)N(C(=O)COC(=O)c1[nH]c(C)c(C(C)=O)c1C)C1CCS(=O)(=O)C1 (stereo unspecified)	54.5*	-0.9
Cc1cc(NC(=O)C(=O)NCCN2CCN(C(=O)c3cccs3)CC2)ccc1Br	-35.5	-29.7
Cc1cc(C(=O)Nc2nnc(C3CCCCC3)s2)no1	51.3*	-1.1
CCOCCCNC(=O)c1c[nH]c2ccc(C)cc2c1=O	52.3*	-3.3
CCc1c(C)nc2cc(-c3ccc(OC)c(OC)c3)nn2c1N1CCCC1	15.2	12.4
CC(C)NC(=O)c1cc(-c2cccs2)on1	24.4	17.8
COc1ccc(OC)c(NC(=O)CNC(=O)Cn2cnc3ccccc3c2=O)c1	64.9*	-3.7
Cc1nnc(SCC(=O)N2CCC(C(N)=O)CC2)s1	7.7	x
O=C(CC1Nc2ccccc2NC1=O)NC1CCCCC1 (stereo unspecified)	57.8*	-16.3
O=C(c1c[nH]c2ccc(S(=O)(=O)N3CCOCC3)cc2c1=O)N1CCCC1	60.1*	0.8
